# Results taken from ChEMBL document CHEMBL3856284, “Discovery, design and synthesis of 6H-anthra[1,9-cd]isoxazol-6-one scaffold as G9a inhibitor through a combination of shape-based virtual screening and structure-based molecular modification” (Bioorg Med Chem, 2016).
# Calls of active or inactive are those of the source. The rule behind the calls is not given here.
# Experiments:
# [1] = test system: MCF7; assay: Induction of apoptosis in human MCF7 cells assessed as late apoptotic cells at 4 uM after 48 hrs by annexin V staining-based flow cytometric analysis (reference value: 11%); type: functional
# [2] = test system: Mus musculus; assay: Cmax in mouse at 10 mg/kg, iv after 2 mins to 24 hrs by LC-MS/MS analysis; details: in vivo
# [3] = test system: MCF7; assay: Induction of phenotypic changes in human MCF7 cells assessed as distortion at 4 uM after 24 hrs by inverted light microscopic method; type: functional, cell-based
# Outline: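 MCF-7 cells were incubated 24 h with 2, 4 or 8 µM compound, with an untreated group as control. Cell morphology (distortion, blebbing, shrinkage, rounding, necrosis) was examined under an inverted light microscope at ×200.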
# [4] = test system: Mus musculus; assay: Tmax in mouse at 10 mg/kg, iv after 2 mins to 24 hrs by LC-MS/MS analysis; details: in vivo
# [5] = test system: Mus musculus; assay: Cmax in mouse at 10 mg/kg, po after 5 mins to 24 hrs by LC-MS/MS analysis; details: in vivo
# [6] = molecular target: T1, Histone-lysine N-methyltransferase EHMT2 (Homo sapiens) (UniProt Q96KQ7); assay: Inhibition of G9a in human MCF7 cells assessed as decrease in dimethylation level of H3K9 at […] after 48 hrs by Western blot method; type: cell-based
# T1 sequence (whole entry): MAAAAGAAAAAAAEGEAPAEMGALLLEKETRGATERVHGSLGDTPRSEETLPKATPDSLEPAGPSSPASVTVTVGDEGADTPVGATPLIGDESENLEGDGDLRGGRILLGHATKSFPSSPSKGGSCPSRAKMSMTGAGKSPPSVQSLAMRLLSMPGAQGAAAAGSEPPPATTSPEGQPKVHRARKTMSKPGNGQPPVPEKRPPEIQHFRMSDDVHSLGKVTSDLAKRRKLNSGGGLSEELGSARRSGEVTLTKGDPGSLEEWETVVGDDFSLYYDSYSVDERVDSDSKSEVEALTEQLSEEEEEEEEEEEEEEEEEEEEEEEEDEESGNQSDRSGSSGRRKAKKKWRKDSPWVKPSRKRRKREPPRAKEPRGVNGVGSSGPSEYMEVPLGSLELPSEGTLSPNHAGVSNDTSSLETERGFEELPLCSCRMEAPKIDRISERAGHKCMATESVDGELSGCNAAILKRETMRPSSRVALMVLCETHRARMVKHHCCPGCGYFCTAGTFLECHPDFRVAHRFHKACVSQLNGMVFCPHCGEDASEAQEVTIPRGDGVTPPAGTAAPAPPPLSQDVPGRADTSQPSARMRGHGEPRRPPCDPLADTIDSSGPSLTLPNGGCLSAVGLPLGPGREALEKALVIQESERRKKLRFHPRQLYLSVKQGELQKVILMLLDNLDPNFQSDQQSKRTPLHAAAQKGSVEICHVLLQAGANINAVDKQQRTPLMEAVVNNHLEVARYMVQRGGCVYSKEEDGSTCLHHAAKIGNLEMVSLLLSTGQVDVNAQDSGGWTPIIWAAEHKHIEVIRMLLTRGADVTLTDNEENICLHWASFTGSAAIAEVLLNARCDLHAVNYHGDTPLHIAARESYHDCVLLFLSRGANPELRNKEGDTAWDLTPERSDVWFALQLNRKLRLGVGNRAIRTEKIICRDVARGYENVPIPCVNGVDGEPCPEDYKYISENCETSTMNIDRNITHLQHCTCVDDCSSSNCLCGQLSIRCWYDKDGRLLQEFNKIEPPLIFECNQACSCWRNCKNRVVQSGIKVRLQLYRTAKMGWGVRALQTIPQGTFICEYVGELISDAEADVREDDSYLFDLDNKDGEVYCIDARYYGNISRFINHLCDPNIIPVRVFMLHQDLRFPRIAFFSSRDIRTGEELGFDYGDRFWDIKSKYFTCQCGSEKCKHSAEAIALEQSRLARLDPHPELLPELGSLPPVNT
# [7] = test system: MCF7; assay: Induction of apoptosis in human MCF7 cells assessed as late apoptotic cells at 2 uM after 48 hrs by annexin V staining-based flow cytometric analysis (reference value: 11%); type: functional
# [8] = test system: MCF7; assay: Induction of apoptosis in human MCF7 cells assessed as necrotic cells at 2 uM after 48 hrs by annexin V staining-based flow cytometric analysis (reference value: 5.65%); type: functional
# [9] = test system: MCF7; assay: Induction of apoptosis in human MCF7 cells assessed as viable cells at 8 uM after 48 hrs by annexin V staining-based flow cytometric analysis (reference value: 82.85%); type: functional; details: MCF7, 48 h, read-out: Activity
# [10] = test system: Mus musculus; assay: Volume of distribution in mouse at 10 mg/kg, po after 5 mins to 24 hrs by LC-MS/MS analysis; details: in vivo
# [11] = test system: Mus musculus; assay: Clearance in mouse at 10 mg/kg, iv after 2 mins to 24 hrs by LC-MS/MS analysis; details: in vivo
# [12] = test system: Mus musculus; assay: AUC in mouse at 10 mg/kg, iv after 2 mins to 24 hrs by LC-MS/MS analysis; details: in vivo
# [13] = test system: MCF7; assay: Induction of apoptosis in human MCF7 cells assessed as early apoptotic cells at 4 uM after 48 hrs by annexin V staining-based flow cytometric analysis (reference value: 0.5%); type: functional
# [14] = Antiproliferative activity against human HepG2 cells assessed as inhibition of cell viability after 72 hrs by MTT assay; type: functional, cell-based; details: HepG2, 72 h
# [15] = test system: Mus musculus; assay: AUC in mouse at 10 mg/kg, po after 5 mins to 24 hrs by LC-MS/MS analysis; details: in vivo
# [16] = test system: MCF7; assay: Induction of apoptosis in human MCF7 cells assessed as early apoptotic cells at 2 uM after 48 hrs by annexin V staining-based flow cytometric analysis (reference value: 0.5%); type: functional
smiles,measurement,setting,value
O=C1c2ccccc2-c2onc3c(N4CCCCC4)cc(NCCN4CCCC4)c1c23,Activity,[1],26.05%
same,Cmax,[2],188 ng/mL
same,Activity,[3],Active
same,Tmax,[4],7.2 min
same,Cmax,[5],70.7 ng/mL
same,inhibition,[6],Active
same,Activity,[7],18.25%
same,Activity,[8],3.2%
same,viability at 8 µM,[9],66.5%
same,Vd,[10],90.7 L/kg
same,clearance,[11],135 mL/min/kg
same,AUC,[12],1300 ng·h/mL
same,Activity,[13],0.8%
same,IC50,[14],7.93 µM
same,AUC,[15],724 ng·h/mL
same,Activity,[16],0.3%
